ChEMBL document CHEMBL1141858, “Lichen metabolites. 2. Antiproliferative and cytotoxic activity of gyrophoric, usnic, and diffractaic acid on human keratinocyte growth” (J Nat Prod, 1999)

Key:
HaCaT [1] = test: Growth inhibition of human HaCaT cells assessed as lactate dehydrogenase release at 2 uM after 4 hrs by UV method; format: functional
Method in brief: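 HaCaT cells were exposed to compound at 2 µM for 4 h at 37 °C. Extracellular LDH activity in the medium was measured by the UV method with pyruvate and NADH. Values were compared against vehicle controls (n = 3).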

HaCaT [2] = test: Antiproliferative activity against human HaCaT cells; format: functional, cell-based
Method in brief: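 HaCaT keratinocytes were seeded at 2.5 × 10^4 per well in DMEM and grown 24 h. Cells were trypsinized (0.5% trypsin, 0.2% EDTA, 20 min, 37 °C) and counted by phase contrast microscopy. Inhibition was taken relative to vehicle (n = 3). IC50 was interpolated from a log concentration-response using ≥4 concentrations.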

Row | SMILES | Activity (HaCaT [1]) [mU/mL] | IC50 (HaCaT [2]) [nM]
1 | CC(=O)C1=C(O)C=C2Oc3c(C(C)=O)c(O)c(C)c(O)c3[C@@]2(C)C1=O [(+)-USNIC ACID] | 168 | 2100
2 | O=C1c2c(O)cccc2Cc2cccc(O)c21 [ANTHRALIN] | 294 | 700
3 | COC(=O)c1c(C)cc(OC(=O)c2c(C)cc(O)c(C=O)c2O)c(C)c1O [ATRANORIN] |  | > 5000
4 | COC(=O)c1c(C)cc(O)c(C)c1O [ATRARIC ACID] |  | > 5000
5 | COc1cc(C)c(C(=O)Oc2cc(C)c(C(=O)O)c(O)c2C)c(OC)c1C [DIFFRACTAIC ACID] | 136 | 2600
6 | CCOC(=O)c1c(C)cc(O)c(C=O)c1O [ETHYL HEMATOMMATE] |  | > 5000
7 | Cc1cc(OC(=O)c2c(C)cc(OC(=O)c3c(C)cc(O)cc3O)cc2O)cc(O)c1C(=O)O [GYROPHORIC ACID] | 138 | 1700
8 | C=C1C(=O)O[C@@H](CCCCCCCCCCCCC)[C@@H]1C(=O)O [PROTOLICHESTERINIC ACID] |  | > 5000
